Assay outcomes (PubChem BioAssay)
The list is not random: actives were taken first. Their share in the collection is about 2.4%.
MPTP inh: permeability transition pore inhibition. isolated mouse mitochondria, Ca2+ swelling absorbance, 30 min. inhibition, % at 10 µM. actives 1.4% (n = 360,000);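 active = inhibition of 50% or more, scaled per plate between neutral and stimulator controls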
aDG glyco up: alpha-DG glycosylation activation | Pro5-aDG cells, alpha-DG glycosylation AlphaScreen (IIH6); 0% Pro5, 100% B10-LARGE cell signal | activation, % at 10 µM | actives 0.22% (n = 360,000);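 active = activation of at least 8% versus controls, or a plate z-score of at least 8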;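 also: Pro5 are CHO cells carrying HIG-tagged alpha-DG that lacks glycosylation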
Jurkat NFkB inh: inhibitors of the PMA/ionomycin-induced NF-kB reporter in Jurkat cells | inhibition, % at 4 µM | AID 435003 | actives 0.53% (n = 330,000) | PMA/ionomycin-induced NF-kB luciferase reporter, luminescence; in the data active = inhibition above about 50%
NR2E3 ag-1: agonists of human NR2E3 nuclear receptor. inhibition of corepressor binding, % at 3.98 µM. CHO-S Gal4-NCOR/VP16-NR2E3 two-hybrid, luciferase. actives 0.35% (n = 360,000). Q9Y5X4. AID 602229;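 active = inhibition above the mean of all tested compounds plus 3 SD, cut at about 70% in these data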;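 also: higher means lower luciferase signal from less NR2E3 corepressor binding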
Target sequence (Q9Y5X4 whole entry, looked up, the tested form may be a part): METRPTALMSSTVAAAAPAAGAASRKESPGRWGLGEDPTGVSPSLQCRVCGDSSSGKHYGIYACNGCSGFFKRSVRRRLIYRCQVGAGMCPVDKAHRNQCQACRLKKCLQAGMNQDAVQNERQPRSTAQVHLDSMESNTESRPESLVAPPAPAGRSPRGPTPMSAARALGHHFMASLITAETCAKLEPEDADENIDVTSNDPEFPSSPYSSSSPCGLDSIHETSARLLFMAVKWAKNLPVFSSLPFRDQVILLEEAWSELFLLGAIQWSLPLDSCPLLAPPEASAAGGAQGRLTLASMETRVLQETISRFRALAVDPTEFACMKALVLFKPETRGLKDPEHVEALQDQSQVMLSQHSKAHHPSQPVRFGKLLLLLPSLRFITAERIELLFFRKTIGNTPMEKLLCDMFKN
NR2E3 ag-2: NR2E3 (human) agonism; Q9Y5X4; GST-NR2E3/biotin-RetCOR TR-FRET, 1536-well; inhibition of corepressor binding, % at 4.78 µM; actives 0.12% (n = 320,000); AID 2300;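 active = percent inhibition above the cutoff of mean plus 3 SD of all tested compounds, set per screening campaign, cut at about 20% in these data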
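System: GST-tagged NR2E3 plus biotinylated RetCOR corepressor; Buffer or medium: pH 7.5 Tris-based buffer; Probe or stimulus: RetCOR corepressor, biotinylated, 7 nM; Doses: compound at 4.8 µM, single dose; Schedule: 5 h incubation at 4 °C; Technique: time-resolved FRET; Evaluation: percent inhibition of TR-FRET ratio; Replication: one well per compound, singlicate testing.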
697 NFkB inh: lowers PMA/ionomycin-induced NF-kB signal in 697 B cells. 697 B-cell NF-kB luciferase reporter, 16 h. inhibition, % at 4 µM. actives 0.33% (n = 330,000); in the data active = inhibition above about 35%
NR2E3 ag confirm: confirmation of human NR2E3 agonists; inhibition, % at 3.98 µM; CHO-S mammalian two-hybrid NR2E3-NCOR, luciferase luminescence; actives 51% (n = 2,300); shares compounds with NR2E3 ag-1;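 active = average inhibition above a cutoff equal to the mean inhibition of all tested compounds plus one SD, cut at about 70% in these data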
VP16 counter: GAL4-VP16 reporter inhibition in NR2E3 agonist counterscreen | AID 624379 | actives 29% (n = 2,300) | shares compounds with NR2E3 ag-1 | CHO-S GAL4-VP16 luciferase reporter, luminescence | inhibition, % at 3.98 µM;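 active = mean inhibition above a cutoff equal to the average over all tested compounds plus one standard deviation, cut at about 70% in these data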;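 also: luciferase from a UAS reporter driven by GAL4-VP16 transactivation; higher means less reporter light so more repression of VP16 activity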
Rh123 counter: membrane potential counter-screen of mitochondrial pore inhibitors | shares compounds with MPTP inh | isolated mitochondria, Rhodamine 123 fluorescence | inhibition, % at 10 µM | actives 78% (n = 5,000); in the data active = inhibition above about 22%
A number is an active result; n = inactive; x = no result shown.

SMILES	MPTP inh	aDG glyco up	Jurkat NFkB inh	NR2E3 ag-1	NR2E3 ag-2	697 NFkB inh	NR2E3 ag confirm	VP16 counter	Rh123 counter
C[C@@H](NC(=O)[C@@H]1CCCN1C(=O)[C@@H]1CCCN1C(=O)c1ccccc1)c1ccccc1	n	n	x	n	x	x	x	x	x
CCCCN(C=O)c1c(CC)nc2ccc(C(=O)NCCN(C)C)cn12	n	n	x	n	x	x	x	x	x
CC(Oc1ccccc1)C(=O)N=Nc1c(O)[nH]c2ccc(Br)cc12 (stereo unspecified)	n	n	n	n	n	n	x	x	x
O=C(c1ccc(CSc2nc3ccncc3[nH]2)cc1)N1CCN(c2cccc(Cl)c2)CC1	90	n	n	88	n	n	98	n	103
COc1ccc(CCN(C)C(=O)Cc2ccc(-c3ccccc3)cc2)cc1OC	64	n	n	85	n	n	85	n	72
Cc1nc2ccccc2n1CC(=O)OCC(=O)N1CCC(C)CC1	n	n	n	n	x	n	x	x	x
CCOC(=O)C1CCCN(C(=S)NC(=O)/C=C/c2ccc(F)cc2)C1 (stereo unspecified)	n	n	n	n	n	n	x	x	x
N#C/C(=C\c1ccc(Sc2nc3ccccc3[nH]2)o1)c1ccccc1	93	n	n	73	n	n	82	n	84
Cc1ccc(CNc2nc(NCc3ccccc3)nc3ccsc23)c(C)c1	53	n	x	74	x	x	n	n	101
CC1CCCC(C)N1NC(=S)Nc1ccc(OC(F)F)cc1 (stereo unspecified)	n	n	n	n	n	n	x	x	x
CCOC(=O)N1CCN(c2ncnc3c2[nH]c2ccc(F)cc23)CC1	98	5.9	n	80	n	n	95	73	84
Cc1ccccc1C(=O)OC(C)C(=O)NCc1ccc2c(c1)OCO2 (stereo unspecified)	n	n	n	n	n	n	x	x	x
Cc1cc(C(=O)CSc2nc3ccccc3[nH]2)c(C)n1CC1CCCO1 (stereo unspecified)	71	n	n	84	n	n	87	n	85
O=C(NNC(=O)c1cccc(S(=O)(=O)N2CCc3ccccc32)c1)c1ccccc1	100	n	x	n	x	x	80	71	83
CSc1ccccc1OCc1cc(C(=O)N2CCC(c3ccncc3)CC2)no1	60	n	n	101	n	n	93	79	91
O=C(Nc1ccc(F)cc1)Nc1cc(OCC(F)(F)F)cc(OCC(F)(F)F)c1	97	n	n	n	n	n	98	85	70
Oc1ccccc1/C=N/NC(=S)NC1CC2CC1C1C=CCC21 (stereo unspecified)	59	n	n	n	n	n	n	n	54
O=C(N/N=C/c1cccnc1)C(=O)N1CCCCCC1	n	n	n	n	n	n	x	x	x
Cc1cnc(C(=O)OCC(=O)NC(=O)c2ccccc2)cn1	n	n	n	n	n	n	x	x	x
O=C(c1cccc(S(=O)(=O)N2CCN(c3ccc(F)cc3)CC2)c1)N1CCCC(C(F)(F)F)C1 (stereo unspecified)	73	n	n	89	n	n	97	82	85
Cc1ccc(NC(=O)C(C)NC(=O)OCc2ccccc2)cc1C (stereo unspecified)	n	n	n	n	n	n	x	x	x
COc1ccc(NC(=S)NCCSc2ccc(Cl)cc2)c(OC)c1	n	n	n	n	n	n	x	x	x
CCOC(=O)C1=C(CC)Nc2ccccc2N=C1NC(=O)c1cc(C)on1	n	n	n	n	n	n	x	x	x
N#CC(C#N)=C(Nc1ccc(F)cc1)SCc1cccc(F)c1	95	n	n	81	n	n	89	88	85
COCCN(Cc1cc2cc3c(cc2nc1Cl)OCO3)C(=O)Nc1ccc(F)cc1	n	n	n	n	n	n	n	n	x
SMILES	MPTP inh	aDG glyco up	Jurkat NFkB inh	NR2E3 ag-1	NR2E3 ag-2	697 NFkB inh	NR2E3 ag confirm	VP16 counter	Rh123 counter
CC(=O)Nc1ccc(NS(=O)(=O)c2ccc(-c3cnc(C4CC4)o3)cc2)cc1	n	n	n	n	n	n	x	x	x
Cc1cc(C)c(C(N)=O)c(SCC(=O)c2cc(C)n(-c3cc(C)on3)c2C)n1	n	n	n	n	x	n	x	x	x
CC1CCC2C(=O)N(c3ccc(Cc4ccncc4)cc3)C(=O)C2C1 (stereo unspecified)	87	n	n	n	n	n	77	n	89
CCn1nc(C)cc1C(=O)NC1CCCc2c1cnn2-c1ccc(C)c(C)c1 (stereo unspecified)	n	n	n	n	n	n	n	n	x
Cc1ccc(C)c(S(=O)(=O)Nc2ccccc2C(=O)Nc2cc(C)on2)c1	58	n	n	n	n	n	n	n	70
Cc1nnc2ccc(Oc3ccc(-c4ccccc4)cc3)nn12	74	n	n	n	n	n	91	73	66
CCOC(=O)C1CCCN(S(=O)(=O)Cc2ccc(Cl)cc2)C1 (stereo unspecified)	n	n	n	n	n	n	x	x	x
O=C(O)/C=C/C(=O)Nc1ccccc1SC(F)(F)C(F)(F)C(F)(F)F	n	n	n	n	n	n	x	x	x
O=[N+]([O-])c1ccc(S(=O)(=O)Nc2nc(-c3ccccc3)cs2)cc1	n	n	n	n	n	n	x	x	x
CCOC(=O)N1CCC(NC(=O)c2cc(S(=O)(=O)NCCc3ccccc3)ccc2F)CC1	n	n	n	n	n	n	x	x	x
CSc1nsc(SCC(=O)Nc2nc3ccc(C)cc3s2)n1	n	n	n	n	n	n	n	n	x
O=C1CCCC/C1=C/NCc1ccccc1	n	n	n	n	n	n	x	x	x
CCCCN(C)c1c(C)nc2ccc(C(=O)NCCOc3ccc(OC)cc3)cn12	96	n	x	n	x	x	94	n	78
COc1ccc(S(=O)(=O)Nc2ccccc2C(=O)Nc2nc(-c3ccc(F)cc3)cs2)cc1OC	97	n	n	n	n	n	97	83	42
CCC(=O)N1CCc2cc(S(=O)(=O)Nc3ccc4c(c3)OCCO4)ccc21	81	n	n	n	n	n	89	78	58
CC(C)(C)c1ccc(CSc2nc(N)cc(=O)[nH]2)cc1	67	n	n	96	n	n	76	n	76
CC(C(=O)Nc1ccccc1)c1ccc(-c2ccccc2)c(F)c1 (stereo unspecified)	86	n	n	74	n	n	n	n	122
O=C(NCCc1ccccc1)c1c[nH]c2ccccc2c1=O	n	n	x	n	x	x	x	x	x
CCOc1ccc(S(=O)(=O)Nc2cccc(N(C)S(C)(=O)=O)c2)cc1	95	n	n	n	n	n	n	n	42
O=NN(CCc1ccncc1)c1ccc(OCc2ccccc2)cc1	93	n	n	86	n	n	95	85	89
